Measured values as given in ChEMBL document CHEMBL1125255, “Romazarit: a potential disease-modifying antirheumatic drug” (J Med Chem, 1991).

Tests used:
[1] = Partition coefficient (logP); format: physicochemical; details: octanol/water
Summary of the method: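 Compound dissolved in disodium hydrogen phosphate/citric acid buffer pH 7.4 and partitioned against equal volume octan-1-ol. Buffer-phase UV absorbance read before and after partitioning near λmax. P′ from the octanol:buffer absorbance ratio.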

[2] = tested on: Rattus norvegicus; experiment: Hepatic effect assessed by increase in catalase levels after 14 days of dosing at 60 mg/kg orally.; format: functional
Summary of the method: (§1)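 Type II collagen arthritis rats, eight per group, given oral sodium salts daily for 14 days. At termination liver homogenized in ice-cold 0.25 M sucrose and spun 2000 rpm 10 min. Catalase followed by decline in A240 from H2O2 breakdown, expressed as first-order rate constant K. Result given as % change versus normals.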

[3] = tested on: Rattus norvegicus; experiment: Hepatic effect assessed by increase in liver weight after 14 days of dosing at 60 mg/kg orally.; format: functional
Summary of the method: (§2)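 Type II collagen arthritis rats, eight per group, daily oral dosing as sodium salts in water for 14 days. Liver weight recorded at termination and expressed as percentage change versus normal animals.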

[4] = tested on: Rattus norvegicus; experiment: Compound was evaluated in developing adjuvant arthritis model rats for its effect on paw edema.; format: functional; set-up: concentration or dose not given beside the values
Summary of the method: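 Female Allen and Hanbury hooded rats, five per group. Right hind paw injected sc on day 0 with heat-killed M. tuberculosis in paraffin oil (5 mg/mL). Compounds given orally as sodium salts in water. Paw volumes of both hind paws measured days 1–4, 1 h after dosing. Percent inhibition taken from area under the curve of the between-paw volume difference.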

[5] = tested on: Rattus norvegicus; experiment: Radiographic change was judged in the area of the talus joint, using an arbitrary scoring system upon termination of the test (14 days dosing of 60 mg/kg) in a model of type II collagen arthritis in the rat.; format: functional; details: 336 h
Summary of the method: (§3)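 Type II collagen arthritis rats, eight per group, oral sodium salts daily from grouping (day 1). Hind limbs X-rayed post mortem. Tibia/talus and tarsus damage scored 0–3 per foot by two observers and averaged; left and right summed (max 6). Compared with arthritic controls by Mann–Whitney U test.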

[6] = tested on: Rattus norvegicus; experiment: Radiographic change was judged in the area of the tarsus region, using an arbitrary scoring system upon termination of the test (14 days dosing of 60 mg/kg) in a model of type II collagen arthritis in the rat.; format: functional; details: 336 h; summary of the method: as §3
[7] = molecular target: Prostaglandin G/H synthase 1 (Ovis aries) (UniProt P05979); experiment: Inhibition of prostaglandin synthetase in sheep seminal vesicle
[8] = organism: Rattus norvegicus; experiment: Percent decrease in serum haptoglobin evaluated in a developing adjuvant arthritis model rats.
[9] = tested on: Rattus norvegicus; experiment: Hepatic effect assessed by increase in catalase levels after 14 days of dosing at 100 mg/kg orally.; format: functional; summary of the method: as §1
[10] = tested on: Rattus norvegicus; experiment: Hepatic effect assessed by increase in catalase levels after 14 days of dosing at 20 mg/kg orally.; format: functional; summary of the method: as §1
[11] = tested on: Rattus norvegicus; experiment: Hepatic effect assessed by increase in catalase levels after 14 days of dosing at 40 mg/kg orally.; format: functional; summary of the method: as §1
[12] = tested on: Rattus norvegicus; experiment: Hepatic effect assessed by increase in liver weight after 14 days of dosing at 100 mg/kg orally.; format: functional; summary of the method: as §2
[13] = tested on: Rattus norvegicus; experiment: Hepatic effect assessed by increase in liver weight after 14 days of dosing at 20 mg/kg orally.; format: functional; summary of the method: as §2
[14] = tested on: Rattus norvegicus; experiment: Hepatic effect assessed by increase in liver weight after 14 days of dosing at 40 mg/kg orally.; format: functional; summary of the method: as §2
[15] = tested on: Rattus norvegicus; experiment: Radiographic change was judged in the area of the talus joint, using an arbitrary scoring system upon termination of the test (14 days dosing of 20 mg/kg)in a model of type II collagen arthritis in the rat.; format: functional; details: 336 h; summary of the method: as §3
[16] = tested on: Rattus norvegicus; experiment: Radiographic change was judged in the area of the talus joint, using an arbitrary scoring system upon termination of the test (14 days dosing of 40 mg/kg)in a model of type II collagen arthritis in the rat.; format: functional; details: 336 h; summary of the method: as §3
[17] = tested on: Rattus norvegicus; experiment: Radiographic change was judged in the area of the talus joint, using an arbitrary scoring system upon termination of the test (14 days dosing of 60 mg/kg)in a model of type II collagen arthritis in the rat.; format: functional; details: 336 h; summary of the method: as §3
[18] = tested on: Rattus norvegicus; experiment: Radiographic change was judged in the area of the tarsus region, using an arbitrary scoring system upon termination of the test (14 days dosing of 100 mg/kg)in a model of type II collagen arthritis in the rat.; format: functional; details: 336 h; summary of the method: as §3
[19] = tested on: Rattus norvegicus; experiment: Radiographic change was judged in the area of the talus joint, using an arbitrary scoring system upon termination of the test (14 days dosing of 100 mg/kg)in a model of type II collagen arthritis in the rat.; format: functional; details: 336 h; summary of the method: as §3
[20] = tested on: Rattus norvegicus; experiment: Radiographic change was judged in the area of the tarsus region, using an arbitrary scoring system upon termination of the test (14 days dosing of 20 mg/kg)in a model of type II collagen arthritis in the rat.; format: functional; details: 336 h; summary of the method: as §3
[21] = tested on: Rattus norvegicus; experiment: Radiographic change was judged in the area of the tarsus region, using an arbitrary scoring system upon termination of the test (14 days dosing of 40 mg/kg)in a model of type II collagen arthritis in the rat.; format: functional; details: 336 h; summary of the method: as §3
[22] = tested on: Rattus norvegicus; experiment: Radiographic change was judged in the area of the tarsus region, using an arbitrary scoring system upon termination of the test (14 days dosing of 60 mg/kg)in a model of type II collagen arthritis in the rat.; format: functional; details: 336 h; summary of the method: as §3
[23] = […] level determined in rat type II collagen arthritis model after 14 days dosing of 100 mg/kg.; format: functional
Summary of the method: (§4)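 Rat type II collagen arthritis, eight rats per group, daily oral dosing as sodium salts in water for 14 days. Plasma haptoglobin determined at termination and compared with normal and arthritic controls by Student's t test.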

[24] = organism: Homo sapiens; experiment: Inhibition of human PGE-2 production.; format: functional
Summary of the method: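 Human blood mononuclear cells from healthy volunteers stimulated with 2.5 μg/mL phytohaemagglutinin and incubated 24 h with compound (sodium salt). PGE2 measured by RIA.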

[25] = […] level determined in rat type II collagen arthritis model after 14 days dosing of 20 mg/kg.; format: functional; summary of the method: as §4
[26] = […] level determined in rat type II collagen arthritis model after 14 days dosing of 40 mg/kg.; format: functional; summary of the method: as §4
[27] = […] level determined in rat type II collagen arthritis model after 14 days dosing of 60 mg/kg.; format: functional; summary of the method: as §4
[28] = molecular target: T1, Cyclooxygenase (Rattus norvegicus, UniProt P35355+Q63921); experiment: Inhibition of prostaglandin synthetase in rat renal medulla; format: functional, tissue-based
T1 sequence (P35355 whole entry): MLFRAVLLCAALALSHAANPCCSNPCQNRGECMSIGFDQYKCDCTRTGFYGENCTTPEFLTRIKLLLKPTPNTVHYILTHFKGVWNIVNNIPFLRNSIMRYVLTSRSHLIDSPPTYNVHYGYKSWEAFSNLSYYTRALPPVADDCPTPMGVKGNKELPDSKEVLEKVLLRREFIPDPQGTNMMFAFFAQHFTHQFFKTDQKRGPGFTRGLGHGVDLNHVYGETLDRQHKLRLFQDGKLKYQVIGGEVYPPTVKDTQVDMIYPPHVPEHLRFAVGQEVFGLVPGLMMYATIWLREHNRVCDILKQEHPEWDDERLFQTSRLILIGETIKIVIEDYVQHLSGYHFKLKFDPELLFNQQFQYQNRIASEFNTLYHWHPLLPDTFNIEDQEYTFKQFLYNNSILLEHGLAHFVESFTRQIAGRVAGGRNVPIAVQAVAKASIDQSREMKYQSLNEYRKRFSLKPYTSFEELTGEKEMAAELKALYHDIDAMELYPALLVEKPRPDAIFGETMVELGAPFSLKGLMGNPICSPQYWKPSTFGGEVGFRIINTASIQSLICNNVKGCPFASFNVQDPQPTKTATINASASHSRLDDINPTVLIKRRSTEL
T1 sequence (Q63921 whole entry): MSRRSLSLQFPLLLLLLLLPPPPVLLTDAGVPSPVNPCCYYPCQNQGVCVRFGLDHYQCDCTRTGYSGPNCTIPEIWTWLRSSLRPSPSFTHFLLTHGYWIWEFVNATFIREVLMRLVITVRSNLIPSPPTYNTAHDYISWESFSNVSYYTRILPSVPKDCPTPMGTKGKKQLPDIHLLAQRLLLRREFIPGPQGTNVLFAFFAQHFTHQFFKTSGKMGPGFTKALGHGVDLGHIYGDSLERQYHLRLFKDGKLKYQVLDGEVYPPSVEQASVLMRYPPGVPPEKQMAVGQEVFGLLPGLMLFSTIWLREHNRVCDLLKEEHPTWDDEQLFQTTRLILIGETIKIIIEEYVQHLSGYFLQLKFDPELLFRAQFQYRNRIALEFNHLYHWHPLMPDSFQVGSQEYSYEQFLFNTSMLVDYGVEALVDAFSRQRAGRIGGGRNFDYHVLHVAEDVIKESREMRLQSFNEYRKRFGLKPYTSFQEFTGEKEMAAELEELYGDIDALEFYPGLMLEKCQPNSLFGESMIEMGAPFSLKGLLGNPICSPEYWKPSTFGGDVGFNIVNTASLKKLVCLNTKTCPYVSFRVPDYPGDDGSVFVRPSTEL
Summary of the method: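 Same cyclooxygenase protocol run on rat renal medulla homogenate: 5 min 30 °C preincubation with glutathione 1 mM and adrenaline 625 μM. Prostaglandin/thromboxane area compared with the no-drug control.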

[29] = tested on: Rattus norvegicus; experiment: Plasma level in type II collagen arthritis model after 14 days of dosing at 100 mg/kg.; format: functional, organism-based; set-up: dose 100 mg/kg
Summary of the method: (§5)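 Type II collagen arthritis rats dosed orally for 14 days. Plasma drug level measured by reverse-phase C-18 HPLC with UV detection at 282 nm.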

[30] = tested on: Rattus norvegicus; experiment: Plasma level in type II collagen arthritis model after 14 days of dosing at 20 mg/kg.; format: functional, organism-based; set-up: dose 20 mg/kg; summary of the method: as §5
[31] = tested on: Rattus norvegicus; experiment: Plasma level in type II collagen arthritis model after 14 days of dosing at 40 mg/kg.; format: functional, organism-based; set-up: dose 40 mg/kg; summary of the method: as §5
[32] = tested on: Rattus norvegicus; experiment: Plasma level in type II collagen arthritis model after 14 days of dosing at 60 mg/kg.; format: functional, organism-based; set-up: dose 60 mg/kg; summary of the method: as §5
[33] = molecular target: Prostaglandin G/H synthase 1 (Ovis aries) (UniProt P05979); experiment: Inhibition of prostaglandin synthetase in sheep seminal vesicle; remark: listed apart in the source

Chain of Prostaglandin G/H synthase 1 (Ovis aries) (P05979 whole entry, looked up): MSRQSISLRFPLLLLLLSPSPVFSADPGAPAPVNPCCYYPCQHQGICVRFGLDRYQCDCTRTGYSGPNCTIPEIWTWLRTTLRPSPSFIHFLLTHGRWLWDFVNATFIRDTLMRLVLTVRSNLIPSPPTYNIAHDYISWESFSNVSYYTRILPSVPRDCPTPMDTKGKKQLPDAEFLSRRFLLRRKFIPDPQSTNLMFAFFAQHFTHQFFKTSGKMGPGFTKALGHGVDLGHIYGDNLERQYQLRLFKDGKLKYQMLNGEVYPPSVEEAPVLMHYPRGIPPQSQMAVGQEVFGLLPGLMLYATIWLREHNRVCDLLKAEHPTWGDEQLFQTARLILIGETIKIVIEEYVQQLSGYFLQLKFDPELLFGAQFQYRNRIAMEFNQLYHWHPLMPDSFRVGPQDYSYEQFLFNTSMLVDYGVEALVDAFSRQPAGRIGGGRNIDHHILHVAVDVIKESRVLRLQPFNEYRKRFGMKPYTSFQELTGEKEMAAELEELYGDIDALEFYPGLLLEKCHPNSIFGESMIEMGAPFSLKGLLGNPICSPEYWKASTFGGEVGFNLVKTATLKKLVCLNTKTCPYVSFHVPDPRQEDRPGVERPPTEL

Q: For `CC(C)(OCc1ccc(-c2ccc(Cl)cc2)cc1)C(=O)O` [CLOBUZARIT], which logP [1] is on record?
A: 1.52

Q: And the Change [2]?
A: 164%

Q: What about the Change [3] of the same compound?
A: 19%

Q: What about the Inhibition [4] of the same compound?
A: 48%

Q: And the inhibition in vivo at 60 mg/kg [5]?
A: 64%

Q: And the inhibition in vivo at 60 mg/kg [6]?
A: 41%

Q: What about the IC50 [7] of the same compound?
A: 950 µM

Q: What about the Decrease [8] of the same compound?
A: 31%

Q: What does the source list for `Cc1nc(-c2ccc(Cl)cc2)oc1COC(C)(C)C(=O)O` [ROMAZARIT]?
A: logP [1]: 0.34; Change [9]: 19%; Change [10]: -51%; Change [11]: -34%; Change [2]: -7%; Change [12]: 13%; Change [13]: -5%; Change [14]: -3%; Change [3]: 4%; Inhibition [4]: 73%; inhibition in vivo at 20 mg/kg [15]: 33%; inhibition in vivo at 40 mg/kg [16]: 40%; inhibition in vivo at 60 mg/kg [17]: 63%; inhibition in vivo at 100 mg/kg [18]: 56%; inhibition in vivo at 100 mg/kg [19]: 82%; inhibition in vivo at 20 mg/kg [20]: 7%; inhibition in vivo at 40 mg/kg [21]: 35%; inhibition in vivo at 60 mg/kg [22]: 46%; Haptoglobin [23]: 0.34 g/L; IC50 [24]: > 400 µM; Haptoglobin [25]: 0.31 g/L; Haptoglobin [26]: 0.43 g/L; Haptoglobin [27]: 0.32 g/L; IC50 [28]: > 300 µM; Plasma level [29]: 267 µg/mL; Plasma level [30]: 64 µg/mL; Plasma level [31]: 102 µg/mL; Plasma level [32]: 172 µg/mL; IC50 [33]: 6500 µM; Decrease [8]: 26%
